{"data": "Assay results gathered from unrelated publications", "target": "Serine/threonine-protein kinase ULK1 (ULK1, Homo sapiens, UniProt O75385)", "Sequence (O75385 1-1050, as in one of the studies)": "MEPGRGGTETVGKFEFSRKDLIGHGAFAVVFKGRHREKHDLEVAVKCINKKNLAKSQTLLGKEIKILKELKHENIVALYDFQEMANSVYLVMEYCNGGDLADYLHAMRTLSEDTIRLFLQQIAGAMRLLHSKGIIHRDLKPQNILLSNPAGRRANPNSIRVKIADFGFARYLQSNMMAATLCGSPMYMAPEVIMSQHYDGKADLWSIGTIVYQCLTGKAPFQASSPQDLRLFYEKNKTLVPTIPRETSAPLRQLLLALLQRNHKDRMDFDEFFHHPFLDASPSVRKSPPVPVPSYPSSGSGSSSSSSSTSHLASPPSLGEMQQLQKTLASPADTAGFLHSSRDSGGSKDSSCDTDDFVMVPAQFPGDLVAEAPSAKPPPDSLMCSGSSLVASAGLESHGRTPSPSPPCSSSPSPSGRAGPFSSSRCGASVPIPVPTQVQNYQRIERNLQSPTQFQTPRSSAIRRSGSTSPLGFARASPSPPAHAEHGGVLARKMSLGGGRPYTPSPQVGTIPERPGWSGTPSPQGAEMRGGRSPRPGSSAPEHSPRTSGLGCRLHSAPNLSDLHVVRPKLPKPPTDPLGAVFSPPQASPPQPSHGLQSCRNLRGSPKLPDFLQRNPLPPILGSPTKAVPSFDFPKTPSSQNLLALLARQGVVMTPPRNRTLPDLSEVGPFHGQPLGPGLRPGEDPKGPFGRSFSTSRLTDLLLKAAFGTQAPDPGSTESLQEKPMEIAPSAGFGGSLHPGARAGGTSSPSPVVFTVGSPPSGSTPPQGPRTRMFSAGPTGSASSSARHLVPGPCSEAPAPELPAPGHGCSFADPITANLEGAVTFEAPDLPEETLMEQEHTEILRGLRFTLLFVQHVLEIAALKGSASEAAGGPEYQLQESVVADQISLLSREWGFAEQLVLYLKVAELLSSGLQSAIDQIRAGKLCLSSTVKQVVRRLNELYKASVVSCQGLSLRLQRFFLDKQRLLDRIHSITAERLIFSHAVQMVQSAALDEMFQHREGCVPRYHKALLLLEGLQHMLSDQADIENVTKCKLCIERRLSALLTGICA"}
{"SMILES": "Cc1noc([C@H]2C[C@@H](c3ccc(C(F)(F)F)cc3)CN(C(=O)N3CCS(=O)(=O)C3)C2)n1", "read-out": "cell-free assay", "technique": "competition with immobilised ligand", "tested at": "1 µM", "remaining binding": "85%"}
{"SMILES": "O=C(c1ccc(Nc2ncc(Cl)c(-c3cc4ccccc4s3)n2)cc1)N1CCC(N2CCCC2)CC1", "read-out": "binding", "technique": "competition with immobilised ligand", "tested at": "1 µM", "remaining binding": "1.8%"}
{"SMILES": "Cc1cnn2ncc(-c3ccnc(N(C)C)n3)c2c1", "read-out": "binding", "tested at": "1 µM", "remaining binding": "100%"}
{"SMILES": "Nc1ncc2c(n1)-c1c([nH]c3ccc(C#CC4CC4)cc13)CCCC2", "read-out": "binding", "technique": "competition with immobilised ligand", "tested at": "1 µM", "remaining binding": "92%"}
{"SMILES": "F[C@@H]1CCN(c2nccc(-c3cnn4ncccc34)n2)C1", "read-out": "binding", "tested at": "1 µM", "remaining binding": "89%"}
{"SMILES": "CN(C(=O)c1ccccc1)c1cc(N(C)c2ccc3c(c2)CCc2ccc(C(=O)NCCN4CCOCC4)cc2C3=O)ccc1F", "read-out": "cell-free assay", "technique": "competition with immobilised ligand", "tested at": "1 µM", "remaining binding": "100%"}
{"SMILES": "N[C@@H]1CCN(c2nccc(-c3cnn4ncccc34)n2)C1", "read-out": "binding", "tested at": "1 µM", "remaining binding": "100%"}
{"SMILES": "O=C(c1ccc(Nc2ncc(Cl)c(-c3ccc(Cl)s3)n2)cc1)N1CCC(N2CCCC2)CC1", "read-out": "binding", "technique": "competition with immobilised ligand", "tested at": "1 µM", "remaining binding": "1.8%"}
{"SMILES": "C[C@H]1CCN(c2nccc(-c3cnn4ncccc34)n2)C1", "read-out": "binding", "tested at": "1 µM", "remaining binding": "85%"}
{"SMILES": "c1cncc(-c2cccc(Nc3nccc(NC4CCCCC4)n3)c2)c1", "read-out": "binding", "technique": "competition with immobilised ligand", "tested at": "10 µM", "remaining binding": "100%"}
{"SMILES": "O=C(NCC1CCOCC1)c1n[nH]cc1NC(=O)c1c(F)cccc1F", "read-out": "binding", "technique": "competition with immobilised ligand", "tested at": "1 µM", "remaining binding": "86%"}
{"SMILES": "c1ccc(N2CCN(Cc3nc4ccccc4[nH]3)CC2)nc1", "read-out": "binding", "technique": "competition with immobilised ligand", "tested at": "1 µM", "remaining binding": "100%"}
{"SMILES": "CN(C)c1nccc(-c2cnc3ncccn23)n1", "read-out": "binding", "tested at": "1 µM", "remaining binding": "71%"}
{"SMILES": "COc1cnc(Nc2cccc(S(N)(=O)=O)c2)nc1N1CCN(c2ccccc2)CC1", "read-out": "binding", "technique": "competition with immobilised ligand", "tested at": "1 µM", "remaining binding": "73%"}
{"SMILES": "CC1=C(C#N)C(c2ccc3c(c2)c(NC(=O)c2ccccc2C)nn3C)C(C#N)=C(C)N1", "read-out": "cell-free assay", "technique": "competition with immobilised ligand", "tested at": "1 µM", "remaining binding": "86%"}
{"SMILES": "CN(CCCC(F)(F)F)c1nccc(-c2cnn3ncccc23)n1", "read-out": "binding", "tested at": "1 µM", "remaining binding": "79%"}
{"SMILES": "CCS(=O)(=O)c1cc2cc(C[C@](O)(CC(C)(C)c3ccc(F)cc3C(N)=O)C(F)(F)F)[nH]c2cn1", "read-out": "cell-free assay", "technique": "competition with immobilised ligand", "tested at": "1 µM", "remaining binding": "100%"}
{"SMILES": "CNC(=O)c1ccccc1Nc1cc(Nc2ccc(N3CCOCC3)cc2OC)ncc1C(F)(F)F", "read-out": "binding", "technique": "competition with immobilised ligand", "tested at": "1 µM", "remaining binding": "< 10%"}
{"SMILES": "CN(C)C(=O)Cn1cc(-c2nc([C@@](C)(c3ccc(-c4cnc(N)nc4)cc3)C3CC3)no2)cn1", "read-out": "cell-free assay", "technique": "competition with immobilised ligand", "tested at": "1 µM", "remaining binding": "77%"}
{"SMILES": "O=C(c1ccc(Nc2nccc(-c3cc4ccccc4s3)n2)cc1)N1CCC(N2CCCC2)CC1", "read-out": "binding", "technique": "competition with immobilised ligand", "tested at": "1 µM", "remaining binding": "50%"}
